We go through 9 compounds from ChEMBL document CHEMBL1156036, “A class of novel N-(3S-1,2,3,4-tetrahydroisoquinoline-3-carbonyl)-L-amino acid derivatives: their synthesis, anti-thrombotic activity evaluation, and 3D QSAR analysis” (Eur J Med Chem, 2009).

Molecules are shown by their SMILES. pIC50: −log10 of the molar value. Square brackets hold non-standard residues; d marks the D form. Peptide text beside a SMILES is read from it. Tic = O=C(O)[C@@H]1Cc2ccccc2CN1 Where only a bound is given, the exact number is not on record here.

Common to all, as to type: functional
A short description of assay [1]: Antiplatelet aggregatory activity in pig […] assessed as inhibition of ADP-induced platelet aggregation. As to conditions: Sus scrofa. The gist of the method: (§1)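 Pig blood spun 1000g 10 min for platelet-rich plasma, then 1500g 10 min for platelet-poor plasma; platelets adjusted to 2×10^8/ml with autologous PPP. Test agent in NS (final 100 to 0.001 μM) added to 0.5 ml plasma, then inducer in NS: PAF 0.1 μM, ADP 10 μM, AA 350 μM or thrombin 0.1 U/ml (final). Optical aggregometry, 37 °C, 5 min, six tubes.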

A short description of assay [2]: Antiplatelet aggregatory activity in pig […] assessed as inhibition of arachidonic acid-induced platelet aggregation. Conditions: Sus scrofa. The gist of the method:
as §1

Assay [3] can be described thus: Antiplatelet aggregatory activity in pig […] assessed as inhibition of platelet-activating factor-induced platelet aggregation. Conditions: Sus scrofa. The gist of the method:
as §1

Assay [4] can be described thus: Antiplatelet aggregatory activity in pig […] assessed as inhibition of thrombin-induced platelet aggregation. As to conditions: Sus scrofa. The gist of the method:
as §1

Assay [5] has as its system Rattus norvegicus. The assay can be described thus: Antithrombotic activity in Wistar rat assessed as reduction of wet thrombus weight at 5 umol/kg, iv after 15 mins. The gist of the method: (§2)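 Male Wistar rats, 250-300 g, given agent dissolved in NS (kept on ice) intravenously; Aspirin 15 μmol/kg as reference, NS as vehicle. Pentobarbital sodium 80.0 mg/kg i.p. Arteriovenous shunt from right carotid artery to left jugular vein via polyethylene tube containing a thread; blood flowed 15 min; wet thrombus weighed, n = 12, mean ± SD.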

The species named for assay [6] is Rattus norvegicus. The assay can be described thus: Ratio of compound antithrombotic potency to aspirin antithrombotic potency in Wistar rat assessed as reduction of wet thrombus weight.
Assay [7] deals with Rattus norvegicus. Description: Antithrombotic activity in Wistar rat assessed as reduction of wet thrombus weight at 5 umol/kg, po after 15 mins. The gist of the method:
(§3)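 Oral dosing of male Wistar rats at 5, 1 or 0.2 μmol/kg in NS, or NS (0.6 ml) alone. Pentobarbital sodium 80.0 mg/kg ip; 30 min later vessels exposed. Weighed 6-cm thread in heparin-filled (50 IU/ml in NS) polyethylene tube linking carotid artery to jugular vein; 15 min flow; wet thrombus weight recorded, n = 12.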

Assay [8] concerns Rattus norvegicus. The assay can be described thus: Antithrombotic activity in Wistar rat assessed as reduction of wet thrombus weight at 1 umol/kg, po after 15 mins. The gist of the method: as §3
Assay [9] relates to Rattus norvegicus. The assay can be described thus: Antithrombotic activity in Wistar rat assessed as reduction of wet thrombus weight at 0.2 umol/kg, po after 15 mins. The gist of the method: as §3
Assay [10] has as its system Rattus norvegicus. Description: Antithrombotic activity in Wistar rat assessed as reduction of wet thrombus weight at 15 umol/kg, iv after 15 mins. The gist of the method: as §2
Assay [11] relates to Rattus norvegicus. Description: Antithrombotic activity in Wistar rat assessed as reduction of wet thrombus weight at 15 umol/kg, po after 15 mins.

Usually pIC50 stands for the negative decadic logarithm of the IC50, by convention in mol/L. `N=C(N)NCCC[C@H](NC(=O)[C@@H]1Cc2ccccc2CN1)C(=O)O` (H-[Tic]-Arg-OH): the pIC50 in assay [1] was 6.91; in assay [2], 6.44; in [3], 5.87; in assay [4], 6.30. The Activity turned out to be 18.73 mg in assay [5], 19.01 mg in assay [7], 24.38 mg in assay [8] and 29.11 mg in assay [9]. Also, the Ratio in [6] is listed as >30.
Regarding `CC(=O)Oc1ccccc1C(=O)O` [ASPIRIN], in [10], the Activity was 27.6 mg.
On to `O=C(O)[C@@H]1Cc2ccccc2CN1`, for which the pIC50 in [1] is 6.26; in [2], 6.34; in assay [3] it was 6.02; in [4] it was 6.06. Moreover, the Activity is recorded as 21.52 mg in [10] and 23.88 mg in [11].
As to `O=C(O)[C@H](Cc1c[nH]cn1)NC(=O)[C@@H]1Cc2ccccc2CN1` (H-[Tic]-His-OH), the pIC50 is 6.18 in assay [1], 6.31 in [2], 6.14 in assay [3] and 6.43 in assay [4]. Also, the Activity in assay [5] came out at 20.86 mg. Moreover, in assay [6], the Ratio is reported as >30.
Consider `O=C(O)[C@H](CS)NC(=O)[C@@H]1Cc2ccccc2CN1` (H-[Tic]-Cys-OH), for which the pIC50 in assay [1] was 6.64; in assay [2], 6.34; in assay [3], 6.11; in [4], 6.41. For the same compound, in [5], the Activity was 20.91 mg. For the same compound, in [6], the Ratio was >30.
In the case of `NC(=O)CC[C@H](NC(=O)[C@@H]1Cc2ccccc2CN1)C(=O)O` (H-[Tic]-Gln-OH), the pIC50 in assay [1] is 6.63; in assay [2], 6.31; in assay [3], 6.86; in assay [4] it was 6.03. Besides, the Activity in [5] is given as 22.08 mg. For the same compound, the Ratio in assay [6] was >30.
In the case of `NC(=O)C[C@H](NC(=O)[C@@H]1Cc2ccccc2CN1)C(=O)O` (H-[Tic]-Asn-OH), the pIC50 is 6.33 in assay [1], 6.78 in assay [2], 6.82 in assay [3] and 6.26 in assay [4]. For the same compound, the Activity in assay [5] is 20.24 mg. The Ratio in assay [6] is recorded as >30.
With `O=C(O)[C@@H]1CCCN1C(=O)[C@@H]1Cc2ccccc2CN1` (H-[Tic]-Pro-OH), the pIC50 in [1] was 6.44; in assay [2], 6.99; in [3], 5.85; in assay [4] it was 6.73. Also, in assay [5], the Activity is 20.25 mg. In addition, in [6], the Ratio is listed as >30.
For `O=C(O)CNC(=O)[C@@H]1Cc2ccccc2CN1` (H-[Tic]-Gly-OH), the pIC50 in assay [1] was 6.30; in [2], 6.97; in assay [3] it was 6.10; in assay [4], 6.51. Moreover, the Activity in assay [5] amounted to 20.24 mg. Also, the Ratio in assay [6] was >30.
